Active and inactive are the calls of the source. The rule behind the calls is not given here.

Data set [1] concerns SK-N-BE(2). In words: Inhibition of lysosomal defects in NAGLU-silenced human SK-NBE cell clones assessed as reduction in accumulation of enlarged LAMP1-positive lysosomal structures within the cytoplasm at 20 uM incubated for 48 hrs by LAMP1 staining based indirect immunofluorescence assay. In kind it is functional. Summed up:
(§1)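 Control and NAGLU-silenced SK-NBE clones grown on coverslips with 20 μM compound for 48 h. Fixed in 3.7% formaldehyde, permeabilized with saponin/BSA buffer, stained with anti-Lamp1 or anti-HS 10E4 for 1 h, then Alexa secondaries. Confocal imaging with 63× objective. Scored as percent cells with enlarged Lamp1 structures or membrane HS, plus mean fluorescence intensity, over 50 random cells from three experiments.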

Data set [2] concerns SK-N-BE(2). The experiment in a line: Effect on lysosome size and distribution in human SK-NBE cell clone assessed as at 20 uM incubated for 48 hrs by LAMP1 staining based indirect immunofluorescence assay. The class given is functional. Summed up: as §1
The test system of data set [3] is IB3-1. The experiment in a line: Cytotoxicity against human IB3-1 cells assessed as induction of apoptosis upto 100 uM. The class given is toxicity, cell-based. The note with it: ib3-1, 100 µM.
In data set [4] the test system is HaCaT. In words: Cytotoxicity against human HaCaT cells assessed as induction of apoptosis upto 100 uM. In kind it is toxicity, cell-based.
Data set [5] is described as follows: Cytotoxicity against human CuFi cells assessed as induction of apoptosis upto 100 uM. The class given is toxicity, cell-based.
In data set [6] the test system is IB3-1. In words: Antiproliferative activity against human IB3-1 cells upto 100 uM. The class given is toxicity, cell-based. The note with it: ib3-1, 100 µM.
Data set [7] relates to HaCaT. In words: Antiproliferative activity against human HaCaT cells upto 100 uM. The class given is toxicity, cell-based.
Data set [8] in a line: Antiproliferative activity against human CuFi cells upto 100 uM. The class given is toxicity, cell-based.
Data set [9] concerns SK-N-BE(2). The experiment in a line: Inhibition of heparan sulfate accumulation on cell membrane in NAGLU-silenced human SK-NBE cells clone at 20 uM incubated for 48 hrs by indirect immunofluorescence staining analysis. The class given is functional, cell-based. The essentials: as §1
Data set [10] relates to SK-N-BE(2). The experiment in a line: Effect on heparan sulfate changes in human SK-NBE cell membrane at 20 uM incubated for 48 hrs by indirect immunofluorescence staining analysis. The class given is functional, cell-based. Summed up: as §1
Data set [11] concerns Fibroblast. In words: Inhibition of lysosomal defects in Sanfilippo-B patient derived human fibroblast cells assessed as reduction in accumulation of enlarged LAMP1-positive lysosomal structures within the cytoplasm at 20 uM incubated for 48 hrs by LAMP1 staining based indirect immunofluorescence assay. In kind it is functional, cell-based. The essentials:
(§2)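 HDFa, MPS IIIA, MPS IIIB and MPS I patient fibroblasts in DMEM, 10% FBS, grown 48 h on coverslips with 20 μM compound. Double immunostained for HS (10E4) and Lamp1 with DAPI, confocal imaging. Mean fluorescence intensity expressed relative to untreated cells (d-enantiomers: percent positive cells), 50 random cells from three experiments.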

Data set [12] has as its system Fibroblast. The experiment in a line: Inhibition of lysosomal defects in Sanfilippo-B patient derived human fibroblast cells assessed as reduction in more concentrated lysosomal distribution in the perinuclear region of the cytoplasm at 20 uM incubated for 48 hrs by LAMP1 staining based indirect immunofluorescence assay. In kind it is functional, cell-based. Summed up: as §2

The test system of data set [13] is Fibroblast. In words: Inhibition of lysosomal defects in Sanfilippo-B patient derived human fibroblast cells assessed as dispersion of lysosomes all over the cytoplasm at 20 uM incubated for 48 hrs by LAMP1 staining based indirect immunofluorescence assay. In kind it is functional, cell-based. Summed up: as §2
For data set [14], the system named is Fibroblast. In words: Effect on heparan sulfate changes in human fibroblast cells at 20 uM incubated for 48 hrs by indirect immunofluorescence staining analysis. The class given is functional, cell-based. Summed up:
as §2

In data set [15] the test system is HeLa. In words: Inhibition of heparan sulfate accumulation on cell membrane in human HeLa cells at 20 uM incubated for 48 hrs by indirect immunofluorescence staining analysis. The class given is functional, cell-based. The essentials: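 HeLa cells grown 48 h with compound, then immunostained with anti-HS antibody 10E4 to gauge membrane HS.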
Data set [16] relates to HeLa. The experiment in a line: Cytotoxicity against human HeLa cells assessed as reduction in cell viability at 20 uM incubated for 48 hrs by trypan blue exclusion method. The class given is functional, cell-based. The essentials: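 HeLa cells seeded at 100,000 per well and grown overnight in complete RPMI. Exposed to 20 μM compound in the same medium for 48 h at 37 °C; untreated mock as control. Cells trypsinized, live cells counted by trypan blue exclusion on an automated counter. Means of three independent experiments, each in triplicate, with s.e.m.; Student's t-test, p < 0.05.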

In data set [17] the test system is SK-N-BE(2). In words: Inhibition of lysosomal defects in NAGLU-silenced human SK-NBE cell clones assessed as reduction in more concentrated lysosomal distribution in the perinuclear region of the cytoplasm at 20 uM incubated for 48 hrs by LAMP1 staining based indirect immunofluorescence assay. In kind it is functional. The essentials: as §1
Data set [18] concerns SK-N-BE(2). In words: Inhibition of lysosomal defects in NAGLU-silenced human SK-NBE cell clones assessed as dispersion of lysosomes all over the cytoplasm at 20 uM incubated for 48 hrs by LAMP1 staining based indirect immunofluorescence assay. The class given is functional. Summed up: as §1
Data set [19] deals with Fibroblast. The experiment in a line: Inhibition of heparan sulfate accumulation on cell membrane in Sanfilippo-B patient derived human fibroblast cells at 20 uM incubated for 48 hrs by indirect immunofluorescence staining analysis. In kind it is functional, cell-based. Summed up: as §2
In data set [20] the test system is Fibroblast. In words: Inhibition of lysosomal defects in Sanfilippo-A patient derived human fibroblast cells assessed as reduction in accumulation of enlarged LAMP1-positive lysosomal structures within the cytoplasm at 20 uM incubated for 48 hrs by LAMP1 staining based indirect immunofluorescence assay. The class given is functional, cell-based. The essentials: as §2

Data set [21] has as its system Fibroblast. In words: Inhibition of heparan sulfate accumulation on cell membrane in Sanfilippo-A patient derived human fibroblast cells at 20 uM incubated for 48 hrs by indirect immunofluorescence staining analysis. The class given is functional, cell-based. Summed up: as §2
The test system of data set [22] is Fibroblast. The experiment in a line: Inhibition of lysosomal defects in MPS-1 patient derived human fibroblast cells assessed as reduction in accumulation of enlarged LAMP1-positive lysosomal structures within the cytoplasm at 20 uM incubated for 48 hrs by LAMP1 staining based indirect immunofluorescence assay. The class given is functional, cell-based. Summed up: as §2

The subject of data set [23] is Fibroblast. In words: Inhibition of heparan sulfate accumulation on cell membrane in MPS-1 patient derived human fibroblast cells at 20 uM incubated for 48 hrs by indirect immunofluorescence staining analysis. The class given is functional, cell-based. Summed up:
as §2

`CCCCCCCCCN1C[C@@H](O)[C@H](O)[C@@H](O)[C@@H]1CO.Cl`: the inhibition entry in the data set on SK-N-BE(2) [1], in the data set on SK-N-BE(2) [9], in the data set on Fibroblast [11], in the data set on Fibroblast [12], in the data set with Fibroblast [13] and in the data set on HeLa [15] was “inactive” each time. Further, the outcome in the data set on SK-N-BE(2) [2], in the data set with SK-N-BE(2) [10], in the data set on Fibroblast [14] and with HeLa [16] was inactive. Besides, the Activity entry (with IB3-1 [3]; with HaCaT [4]; in data set [5]; in the data set with IB3-1 [6]; in the data set on HaCaT [7]; in data set [8]) was “Non-Toxic” each time.
Regarding `CCCCN1C[C@H](O)[C@@H](O)[C@H](O)[C@H]1CO`, the inhibition result with SK-N-BE(2) [1], in the data set on SK-N-BE(2) [17], in the data set with SK-N-BE(2) [18], in the data set on Fibroblast [11], with Fibroblast [12] and in the data set on Fibroblast [13] was “inactive” in each case. Also, the inhibition entry with Fibroblast [19], in the data set with Fibroblast [20], in the data set with Fibroblast [21], in the data set on Fibroblast [22] and in the data set with Fibroblast [23] was “inactive” each time. The outcome in the data set with SK-N-BE(2) [2], in the data set with Fibroblast [14] and in the data set with HeLa [16] was inactive.
For the compound `CCCCCCOCCCCCN1C[C@@H](O)[C@H](O)[C@@H](O)[C@@H]1CO.Cl`, the inhibition entry with SK-N-BE(2) [1], with SK-N-BE(2) [9], in the data set on Fibroblast [11], in the data set on Fibroblast [12], in the data set on Fibroblast [13] and with HeLa [15] was “inactive” in each case. For the same compound, the outcome in the data set with SK-N-BE(2) [2], with SK-N-BE(2) [10], in the data set with Fibroblast [14] and in the data set with HeLa [16] was inactive. Moreover, the Activity result (in the data set on IB3-1 [3]; in the data set on HaCaT [4]; in data set [5]; in the data set with IB3-1 [6]; in the data set with HaCaT [7]; in data set [8]) was “Non-Toxic” each time.
Turning to `CCCCCCCCCOCCCCCN1C[C@@H](O)[C@H](O)[C@@H](O)[C@@H]1CO.Cl`, the inhibition entry with SK-N-BE(2) [1], with SK-N-BE(2) [9], in the data set with Fibroblast [11], in the data set with Fibroblast [12], in the data set on Fibroblast [13] and in the data set with HeLa [15] was “inactive” in each case. In addition, the result in the data set with SK-N-BE(2) [2], in the data set with SK-N-BE(2) [10], in the data set on Fibroblast [14] and in the data set with HeLa [16] was inactive. Moreover, the Activity entry (in the data set with IB3-1 [3]; in the data set with HaCaT [4]; in [5]; with IB3-1 [6]; with HaCaT [7]; in data set [8]) was “Non-Toxic” in each case.
For `OC[C@H]1NC[C@H](O)[C@@H](O)[C@@H]1O`, the inhibition result with SK-N-BE(2) [1], in the data set on SK-N-BE(2) [17], in the data set with SK-N-BE(2) [18], with Fibroblast [11], in the data set on Fibroblast [12] and in the data set with Fibroblast [13] was “inactive” throughout. Also, the inhibition entry in the data set on Fibroblast [19], with Fibroblast [20], with Fibroblast [21], with Fibroblast [22] and with Fibroblast [23] was “inactive” each time. In addition, the result in the data set on SK-N-BE(2) [2], in the data set on Fibroblast [14] and in the data set with HeLa [16] was inactive.

These data come from ChEMBL document CHEMBL5380783, “N-Substituted l-Iminosugars for the Treatment of Sanfilippo Type B Syndrome” (J Med Chem, 2023).
